Experimental data from ChEMBL document CHEMBL1155938, “Design, synthesis and biological evaluation of new tryptamine and tetrahydro-beta-carboline-based selective inhibitors of CDK4” (Bioorg Med Chem, 2008).

How the values were obtained:
[1] = molecular target: Cyclin-dependent kinase 4/cyclin D1 (Homo sapiens, UniProt P11802); experiment: Inhibition of human CDK4/GST-cyclin D1 expressed in Sf9 cells assessed as retinoblastoma GST-RB152 phosphorylation
In short: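 CDK4 with GST-cyclin D1 was co-expressed in Sf-9, purified on glutathione-agarose and dialysed. The substrate was GST-RB152, expressed in E. coli BL21(DE3)pLysS (4 mM IPTG, 4 h, 37 °C). The buffer was 40 mM Tris pH 7.5, 20 mM MgCl₂, 0.1 mg/mL BSA plus inhibitors and DTT. 200 ng enzyme ran 30 min at 30 °C. Kinase-Glo luminescence (ATP depletion) gave IC50.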

[2] = molecular target: Cyclin-dependent kinase 2 (Homo sapiens, UniProt P24941); experiment: Inhibition of human CDK2/GST-cyclin A expressed in Sf9 cells assessed as histone phosphorylation
In short: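 Sf-9 co-expressed CDK2 with GST-cyclin A, purified on glutathione-agarose and dialysed. Histone H1 was the substrate, in 40 mM Tris pH 7.5, 20 mM MgCl₂, 0.1 mg/mL BSA with phosphatase/protease inhibitors and DTT. Compounds came from 10 mM DMSO stock, serially diluted. 200 ng enzyme was incubated 30 min at 30 °C. ATP depletion was read by Kinase-Glo luminescence, and IC50 derived.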

Chain of Cyclin-dependent kinase 4/cyclin D1 (P11802 whole entry): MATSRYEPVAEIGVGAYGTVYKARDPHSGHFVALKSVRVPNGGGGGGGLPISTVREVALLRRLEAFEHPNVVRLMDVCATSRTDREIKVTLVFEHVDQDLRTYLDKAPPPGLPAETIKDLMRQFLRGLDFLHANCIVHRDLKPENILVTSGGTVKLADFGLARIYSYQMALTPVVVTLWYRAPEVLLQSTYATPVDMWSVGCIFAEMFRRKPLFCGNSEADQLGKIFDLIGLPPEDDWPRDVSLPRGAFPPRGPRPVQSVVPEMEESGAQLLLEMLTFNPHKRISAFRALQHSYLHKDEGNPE
Chain of Cyclin-dependent kinase 4/cyclin D1 (P24385 whole entry, further chain): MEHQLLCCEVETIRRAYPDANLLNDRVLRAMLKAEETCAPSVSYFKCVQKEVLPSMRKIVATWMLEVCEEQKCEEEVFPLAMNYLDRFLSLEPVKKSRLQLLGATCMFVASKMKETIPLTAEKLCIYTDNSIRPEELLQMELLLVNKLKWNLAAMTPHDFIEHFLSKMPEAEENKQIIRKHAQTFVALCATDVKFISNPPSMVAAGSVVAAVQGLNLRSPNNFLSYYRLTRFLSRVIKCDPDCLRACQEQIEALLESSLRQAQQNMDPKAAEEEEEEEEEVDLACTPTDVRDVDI

Row | SMILES | IC50 [1] [µM] | IC50 [2] [µM]
1 | CN(CCc1c[nH]c2ccccc12)C(=O)c1ccc(-c2ccncc2)cc1 | 26 | 92
2 | O=C(NCCc1c[nH]c2ccccc12)c1ccccc1-c1ccc(F)cc1 | 38 | 1220
3 | COc1cccc(-c2cccc(C(=O)N3CCc4c([nH]c5ccccc45)C3)c2)c1 | 33 | 362
4 | O=C(c1ccccc1-c1cccc(F)c1)N1CCc2c([nH]c3ccccc23)C1 | 35 | 480
5 | COc1ccc(-c2ccc(C(=O)NCCc3c[nH]c4ccccc34)cc2)cc1 | 48 | 1090
6 | Cc1ccccc1-c1ccc(C(=O)N2CCc3c([nH]c4ccccc34)C2)cc1 | 32 | 340
7 | O=C(NCCc1c[nH]c2ccccc12)c1cccc(-c2cccnc2)c1 | 30 | 150
8 | Cc1ccccc1-c1cccc(C(=O)N2CCc3c([nH]c4ccccc34)C2)c1 | 75 | 665
9 | O=C1c2ccccc2-[n+]2ccc3c([nH]c4ccccc43)c21 [FASCAPLYSIN CHLORIDE] | 0.55 | 500
10 | COc1cccc(-c2ccc(C(=O)N3CCc4c([nH]c5ccccc45)C3)cc2)c1 | 28 | 424
11 | COc1cccc(-c2ccccc2C(=O)NCCc2c[nH]c3ccccc23)c1 | 53 | 926
12 | COc1ccc(-c2ccc(C(=O)N(C)CCc3c[nH]c4ccccc34)cc2)cc1 | 49 | 289
13 | COc1ccc(-c2ccccc2C(=O)NCCc2c[nH]c3ccccc23)cc1 | 79 | 921
14 | COc1ccccc1-c1ccccc1C(=O)NCCc1c[nH]c2ccccc12 | 26 | 375
15 | COc1ccccc1-c1cccc(C(=O)N2CCc3c([nH]c4ccccc34)C2)c1 | 79 | 1110
16 | O=C(c1ccccc1-c1cccnc1)N1CCc2c([nH]c3ccccc23)C1 | 36 | 312
17 | CC(C)(C)c1ccc(-c2ccccc2C(=O)NCCc2c[nH]c3ccccc23)cc1 | 38 | 262
18 | CN(CCc1c[nH]c2ccccc12)C(=O)c1ccc(-c2ccc(-c3ccccc3)cc2)cc1 | 35 | 91
19 | O=C(c1cccc(-c2cccc(F)c2)c1)N1CCc2c([nH]c3ccccc23)C1 | 27 | 611
20 | O=C(NCCc1c[nH]c2ccccc12)c1cccc(-c2ccccc2)c1 | 86 | 1000
21 | O=C(c1ccccc1-c1ccncc1)N1CCc2c([nH]c3ccccc23)C1 | 39 | 354

More lines, in order of falling IC50 [1], values ahead:

Row | IC50 [1] [µM] | IC50 [2] [µM] | SMILES
22 | 26 | 386 | Cc1cccc(-c2ccccc2C(=O)N2CCc3c([nH]c4ccccc34)C2)c1
23 | 25 | 405 | Cc1cccc(-c2ccc(C(=O)N3CCc4c([nH]c5ccccc45)C3)cc2)c1
24 | 25 | 318 | O=C(c1cccc(-c2ccc(F)cc2)c1)N1CCc2c([nH]c3ccccc23)C1
25 | 24 | 466 | Cc1ccc(-c2cccc(C(=O)N3CCc4c([nH]c5ccccc45)C3)c2)cc1
26 | 24 | 70 | Cc1ccc(-c2ccc(C(=O)N(C)CCc3c[nH]c4ccccc34)cc2)cc1
27 | 23 | 357 | O=C(c1ccccc1-c1ccc(F)cc1)N1CCc2c([nH]c3ccccc23)C1
28 | 22 | 321 | COc1ccccc1-c1ccc(C(=O)N2CCc3c([nH]c4ccccc34)C2)cc1
29 | 21 | 296 | O=C(c1ccc(-c2cccc(F)c2)cc1)N1CCc2c([nH]c3ccccc23)C1
30 | 21 | 875 | CN(CCc1c[nH]c2ccccc12)C(=O)c1ccc(-c2ccc(F)cc2)cc1
31 | 20 | 417 | O=C(NCCc1c[nH]c2ccccc12)c1ccccc1-c1cccc(F)c1
32 | 19 | 434 | O=C(c1ccccc1-c1ccccc1F)N1CCc2c([nH]c3ccccc23)C1
33 | 18 | 816 | Cc1ccc(-c2ccc(C(=O)NCCc3c[nH]c4ccccc34)cc2)cc1
34 | 18 | 335 | O=C(c1cccc(-c2ccccc2F)c1)N1CCc2c([nH]c3ccccc23)C1
35 | 17 | 310 | O=C(c1ccc(-c2ccccc2F)cc1)N1CCc2c([nH]c3ccccc23)C1
36 | 16 | 855 | O=C(NCCc1c[nH]c2ccccc12)c1ccc(-c2ccccc2)cc1
37 | 15 | 406 | Cc1cccc(-c2ccccc2C(=O)NCCc2c[nH]c3ccccc23)c1
38 | 15 | 764 | O=C(NCCc1c[nH]c2ccccc12)c1ccc(-c2ccc(F)cc2)cc1
39 | 12 | 438 | O=C(c1ccc(-c2ccc(F)cc2)cc1)N1CCc2c([nH]c3ccccc23)C1
40 | 11.2 | 745 | CN(CCc1c[nH]c2ccccc12)C(=O)c1ccc(-c2ccc(C(C)(C)C)cc2)cc1
41 | 11 | 465 | Cc1cccc(-c2cccc(C(=O)N3CCc4c([nH]c5ccccc45)C3)c2)c1
42 | 9.2 | 790 | CC(C)(C)c1ccc(-c2ccc(C(=O)NCCc3c[nH]c4ccccc34)cc2)cc1
43 | 9 | 736 | Cc1ccc(-c2ccc(C(=O)N3CCc4c([nH]c5ccccc45)C3)cc2)cc1
44 | 6 |  | CN(CCc1c[nH]c2ccccc12)C(=O)c1ccc(-c2ccccc2)cc1
